Reference: ChEMBL document CHEMBL1629654, “Breakthrough Aspergillus fumigatus and Candida albicans double infection during caspofungin treatment: laboratory characteristics and implication for susceptibility testing” (2009)
Converted amounts (≈) assume the structure as drawn. The source made the active and inactive calls. The calls are words filed in the database; no cut-off is given here. *1 amine or outer side, *2 acyl side, *3 side chain or, on linkers, in order; H or OH if unused. Where a SMILES comes first, the peptide text is derived from it. Bridges are numbered along the chain shown (N, C = ends). [ ]: non-standard residue; d: D form. The star is where a group is joined. pTerphenylCO(4''-OnC5H11) = CCCCCOc1ccc(-c2ccc(-c3ccc(C(=O)*)cc3)cc2)cc1; Orn(4R-OH,5R-OH) = O=C([C@H](C[C@@H](O)[C@@H](O)N[*:3])N[*:1])[*:2]; hTyr(3S-OH,4S-OH) = N[C@H](C(=O)O)[C@H](O)[C@@H](O)c1ccc(O)cc1; Pro(3S-OH,4S-Me) = C[C@H]1CN[C@H](C(=O)O)[C@H]1O; Hyp = O=C(O)[C@@H]1C[C@@H](O)CN1

How the values were obtained:
[1] = test system: Candida albicans; assay: Antimicrobial activity against Candida albicans isolate S at 5 ug/ml grown on RPMI 1640 medium after 24 hrs by disk diffusion method; assay type: functional
Summary of the method: (§1)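 Disk diffusion on 90-mm RPMI 1640 with 2% glucose agar or on Mueller-Hinton agar. Plates were swabbed in three directions with a yeast suspension of 1–5 × 10^6 cells/ml. Paper disks (6 mm) held 1, 5 or 25 µg drug. Zone diameters were read at 24 and 48 h; values are means of two experiments.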

[2] = test system: Candida albicans; assay: Antimicrobial activity against Candida albicans isolate S at 5 ug/ml grown on Muller-Hinton agar medium after 24 hrs by disk diffusion method; assay type: functional; summary of the method: as §1
[3] = test system: Candida albicans; assay: Antimicrobial activity against Candida albicans isolate R after 48 hrs by EUCAST microdilution method; assay type: functional
Summary of the method: (§2)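 EUCAST broth microdilution, plates read spectrophotometrically at 490 nm. MIC is the lowest dilution giving 50% growth inhibition. C. krusei […] control included in each run.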

[4] = test system: Candida albicans; assay: Antimicrobial activity against Candida albicans isolate R after 24 hrs by microdilution method; assay type: functional
Summary of the method: (§3)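 Broth microdilution in microtiter plates, read spectrophotometrically at 490 nm. MIC taken as the lowest drug dilution giving 50% growth inhibition. C. krusei […] run as control in each run. Read at 24 h and 48 h; trailing growth noted at 48 h.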

[5] = test system: Candida albicans; assay: Antimicrobial activity against Candida albicans isolate R at 5 ug/ml grown on RPMI 1640 medium after 48 hrs by disk diffusion method; assay type: functional; summary of the method: as §1
[6] = test system: Candida albicans; assay: Antimicrobial activity against Candida albicans isolate R at 25 ug/ml grown on Muller-Hinton agar medium after 48 hrs by disk diffusion method; assay type: functional; summary of the method: as §1
[7] = test system: Candida albicans; assay: Antimicrobial activity against Candida albicans isolate C at 0.003 ug/ml after 48 hrs by agar dilution method; assay type: functional, organism-based
Summary of the method: (§4)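 Sabouraud agar wells contained caspofungin 0, 0.5, 1 or 2 µg/ml, or anidulafungin 0, 0.003, 0.125 or 0.5 µg/ml. Isolates were subcultured 2 days on CHROMagar. Suspensions of 1–5 × 10^6 CFU/ml in sterile water were diluted 1,500-fold, and 5 µl (about 3–15 cells) was spread per well. Growth was scored.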

[8] = test system: Candida albicans; assay: Antimicrobial activity against Candida albicans isolate S at 5 ug/ml grown on Muller-Hinton agar medium after 48 hrs by disk diffusion method; assay type: functional; summary of the method: as §1
[9] = test system: Candida albicans; assay: Antimicrobial activity against Candida albicans isolate S at 25 ug/ml grown on RPMI 1640 medium after 24 hrs by disk diffusion method; assay type: functional; summary of the method: as §1
[10] = test system: Candida albicans; assay: Antimicrobial activity against Candida albicans isolate R at 0.5 ug/ml after 48 hrs by agar dilution method; assay type: functional, organism-based; summary of the method: as §4
[11] = test system: Candida albicans; assay: Antimicrobial activity against Candida albicans isolate S at 1 ug/ml grown on Muller-Hinton agar medium after 24 hrs by disk diffusion method; assay type: functional; summary of the method: as §1
[12] = test system: Candida albicans; assay: Antimicrobial activity against Candida albicans isolate S at 25 ug/ml grown on Muller-Hinton agar medium after 24 hrs by disk diffusion method; assay type: functional; summary of the method: as §1
[13] = test system: Candida albicans; assay: Antimicrobial activity against Candida albicans isolate R at 25 ug/ml grown on RPMI 1640 medium after 24 hrs by disk diffusion method; assay type: functional; summary of the method: as §1
[14] = test system: Candida albicans; assay: Antimicrobial activity against Candida albicans isolate S at 1 ug/ml grown on RPMI 1640 medium after 48 hrs by disk diffusion method; assay type: functional; summary of the method: as §1
[15] = test system: Candida albicans; assay: Antimicrobial activity against Candida albicans isolate R at 1 ug/ml grown on Muller-Hinton agar medium after 24 hrs by disk diffusion method; assay type: functional; summary of the method: as §1
[16] = test system: Candida albicans; assay: Antimicrobial activity against Candida albicans isolate R after 48 hrs by microdilution method; assay type: functional; summary of the method: as §3
[17] = test system: Candida albicans; assay: Antimicrobial activity against Candida albicans isolate S at 5 ug/ml grown on RPMI 1640 medium after 48 hrs by disk diffusion method; assay type: functional; summary of the method: as §1
[18] = test system: Candida albicans; assay: Antimicrobial activity against Candida albicans isolate C after 24 hrs by microdilution method; assay type: functional; summary of the method: as §3
[19] = test system: Candida albicans; assay: Antimicrobial activity against Candida albicans isolate C after 48 hrs by EUCAST microdilution method; assay type: functional; summary of the method: as §2
[20] = test system: Candida albicans; assay: Antimicrobial activity against Candida albicans isolate R at 1 ug/ml grown on RPMI 1640 medium after 24 hrs by disk diffusion method; assay type: functional; summary of the method: as §1
[21] = test system: Candida albicans; assay: Antimicrobial activity against Candida albicans isolate R at 1 ug/ml grown on Muller-Hinton agar medium after 48 hrs by disk diffusion method; assay type: functional; summary of the method: as §1
[22] = test system: Candida albicans; assay: Antimicrobial activity against Candida albicans isolate R at 5 ug/ml grown on Muller-Hinton agar medium after 48 hrs by disk diffusion method; assay type: functional; summary of the method: as §1
[23] = test system: Candida albicans; assay: Antimicrobial activity against Candida albicans isolate S at 1 ug/ml grown on Muller-Hinton agar medium after 48 hrs by disk diffusion method; assay type: functional; summary of the method: as §1
[24] = test system: Candida albicans; assay: Antimicrobial activity against Candida albicans isolate C at 0.5 ug/ml after 48 hrs by agar dilution method; assay type: functional, organism-based; summary of the method: as §4
[25] = test system: Candida albicans; assay: Antimicrobial activity against Candida albicans isolate C after 48 hrs by microdilution method; assay type: functional; summary of the method: as §3
[26] = test system: Candida albicans; assay: Antimicrobial activity against Candida albicans isolate R at 1 ug/ml grown on RPMI 1640 medium after 48 hrs by disk diffusion method; assay type: functional; summary of the method: as §1
[27] = test system: Candida albicans; assay: Antimicrobial activity against Candida albicans isolate R at 25 ug/ml grown on RPMI 1640 medium after 48 hrs by disk diffusion method; assay type: functional; summary of the method: as §1
[28] = test system: Candida albicans; assay: Antimicrobial activity against Candida albicans isolate R at 5 ug/ml grown on RPMI 1640 medium after 24 hrs by disk diffusion method; assay type: functional; summary of the method: as §1
[29] = test system: Candida albicans; assay: Antimicrobial activity against Candida albicans isolate R at 5 ug/ml grown on Muller-Hinton agar medium after 24 hrs by disk diffusion method; assay type: functional; summary of the method: as §1
[30] = test system: Candida albicans; assay: Antimicrobial activity against Candida albicans isolate S at 25 ug/ml grown on RPMI 1640 medium after 48 hrs by disk diffusion method; assay type: functional; summary of the method: as §1
[31] = test system: Candida albicans; assay: Antimicrobial activity against Candida albicans isolate S at 1 ug/ml grown on RPMI 1640 medium after 24 hrs by disk diffusion method; assay type: functional; summary of the method: as §1
[32] = test system: Candida albicans; assay: Antimicrobial activity against Candida albicans isolate R after 48 hrs by Etest; assay type: functional
Summary of the method: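 Etest on RPMI 1640 agar with 2% glucose, performed according to the manufacturer's recommendations.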

[33] = test system: Candida albicans; assay: Antimicrobial activity against Candida albicans isolate S at 25 ug/ml grown on Muller-Hinton agar medium after 48 hrs by disk diffusion method; assay type: functional; summary of the method: as §1
[34] = test system: Candida albicans; assay: Antimicrobial activity against Candida albicans isolate R infected in NMRI mouse assessed as decrease in kidney bacterial burden at 12 mg/kg, ip measured on day 4; assay type: functional, organism-based; design: dose 12 mg/kg
Summary of the method: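 NMRI mice (26–30 g), seven per group, were inoculated iv on day 0 with C. albicans (1 × 10^5 CFU). They received ip treatment on days 1–3 with anidulafungin 12 mg/kg or fluconazole 50 mg/kg; controls received saline. On day 4, kidneys were homogenised in saline and CFU counted by spot plating of 10-fold dilutions. Results are log10 CFU/ml; detection limit 50 CFU/ml; Mann-Whitney test.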

[35] = test system: Candida albicans; assay: Antimicrobial activity against Candida albicans isolate R at 25 ug/ml grown on Muller-Hinton agar medium after 24 hrs by disk diffusion method; assay type: functional; summary of the method: as §1
[36] = test system: Candida albicans; assay: Antimicrobial activity against Candida albicans isolate R at 0.003 ug/ml after 48 hrs by agar dilution method; assay type: functional, organism-based; summary of the method: as §4
[37] = test system: Candida albicans; assay: Antimicrobial activity against Candida albicans isolate C after 48 hrs by Etest; assay type: functional
Summary of the method: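 Etest on RPMI 1640 agar with 2% glucose, run per the manufacturer's instructions. Index and control clinical blood isolates were tested in parallel.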

[38] = test system: Candida albicans; assay: Antimicrobial activity against Candida albicans isolate S infected in NMRI mouse assessed as decrease in kidney bacterial burden at 12 mg/kg, ip measured on day 4; assay type: functional, organism-based; design: dose 12 mg/kg

CCCCCOc1ccc(-c2ccc(-c3ccc(C(=O)N[C@H]4C[C@@H](O)[C@@H](O)NC(=O)[C@@H]5[C@@H](O)[C@@H](C)CN5C(=O)[C@H]([C@@H](C)O)NC(=O)[C@H]([C@H](O)[C@@H](O)c5ccc(O)cc5)NC(=O)[C@@H]5C[C@@H](O)CN5C(=O)[C@H]([C@@H](C)O)NC4=O)cc3)cc2)cc1 [ANIDULAFUNGIN] ({pTerphenylCO(4''-OnC5H11)}-[Orn(4R-OH,5R-OH)]T[Hyp][hTyr(3S-OH,4S-OH)]T[Pro(3S-OH,4S-Me)]; lactam 1-C)
inhibition zone (IZ) [1]: 15.9 mm
inhibition zone (IZ) [2]: 14.2 mm
MIC [3]: 0.06 µg/mL (≈ 0.0526 µM)
MIC [4]: 0.5 µg/mL (≈ 0.438 µM)
inhibition zone (IZ) [5]: 8.8 mm
inhibition zone (IZ) [6]: 7 mm
growth inhibition (GI) [7]: inactive
inhibition zone (IZ) [8]: 14.6 mm
inhibition zone (IZ) [9]: 14.9 mm
growth inhibition (GI) [10]: inactive
inhibition zone (IZ) [11]: 13.2 mm
inhibition zone (IZ) [12]: 12.8 mm
inhibition zone (IZ) [13]: 7.7 mm
inhibition zone (IZ) [14]: 13.2 mm
inhibition zone (IZ) [15]: 6.7 mm
MIC [16]: 0.25 µg/mL (≈ 0.219 µM)
inhibition zone (IZ) [17]: 15.7 mm
MIC [18]: 0.015 µg/mL (≈ 0.0132 µM)
MIC [19]: ≤ 0.03 µg/mL
inhibition zone (IZ) [20]: 8.5 mm
inhibition zone (IZ) [21]: 6.8 mm
inhibition zone (IZ) [22]: 9.9 mm
inhibition zone (IZ) [23]: 13.9 mm
growth inhibition (GI) [24]: Active
MIC [25]: ≤ 0.015 µg/mL
inhibition zone (IZ) [26]: 7.8 mm
inhibition zone (IZ) [27]: 7.1 mm
inhibition zone (IZ) [28]: 9.5 mm
inhibition zone (IZ) [29]: 9.4 mm
inhibition zone (IZ) [30]: 13.8 mm
inhibition zone (IZ) [31]: 13.7 mm
MIC [32]: 0.5 µg/mL (≈ 0.438 µM)
inhibition zone (IZ) [33]: 13.1 mm
Activity [34]: inactive
inhibition zone (IZ) [35]: 6.8 mm
growth inhibition (GI) [36]: inactive
MIC [37]: ≤ 0.002 µg/mL
Activity [38]: Active

CCC(C)n1ncn(-c2ccc(N3CCN(c4ccc(OCC5COC(Cn6cncn6)(c6ccc(Cl)cc6Cl)O5)cc4)CC3)cc2)c1=O (stereo not given) [ITRACONAZOLE]
MIC [3]: ≤ 0.03 µg/mL
MIC [4]: ≤ 0.03 µg/mL
MIC [16]: ≤ 0.03 µg/mL
MIC [18]: ≤ 0.03 µg/mL
MIC [19]: ≤ 0.03 µg/mL
MIC [25]: ≤ 0.03 µg/mL

CC[C@@H]([C@H](C)O)n1ncn(-c2ccc(N3CCN(c4ccc(OC[C@@H]5CO[C@@](Cn6cncn6)(c6ccc(F)cc6F)C5)cc4)CC3)cc2)c1=O [POSACONAZOLE]
MIC [3]: ≤ 0.03 µg/mL
MIC [4]: ≤ 0.03 µg/mL
MIC [16]: ≤ 0.03 µg/mL
MIC [18]: ≤ 0.03 µg/mL
MIC [19]: ≤ 0.03 µg/mL
MIC [25]: ≤ 0.03 µg/mL
